{"source": "paper PMC4391825", "about": "(Chembiochem : a European journal of chemical biology, 2014)", "type_in_all_cases": "biochemical", "key": {"SaPanK [1]": {"target": "T1, SaPanK (Staphylococcus aureus, UniProt Q8NVG0)", "T1 sequence (Q8NVG0 1-267)": "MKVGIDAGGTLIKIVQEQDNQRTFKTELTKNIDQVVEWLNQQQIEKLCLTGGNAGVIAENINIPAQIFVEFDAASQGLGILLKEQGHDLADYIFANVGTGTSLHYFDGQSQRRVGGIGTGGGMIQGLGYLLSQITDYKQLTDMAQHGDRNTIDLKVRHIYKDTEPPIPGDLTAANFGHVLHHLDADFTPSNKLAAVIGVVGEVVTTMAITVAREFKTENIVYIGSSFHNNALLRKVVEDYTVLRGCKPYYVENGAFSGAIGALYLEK", "assay": "RP-HPLC of stepwise conversion to […]b", "conditions": "ATP, MgCl2; 100 mM Tris-HCl pH 7.60, 25 °C (large-scale mixture)"}, "PhaECAv": {"target": "T2, PhaECAv (Allochromatium vinosum, UniProt P45370)", "T2 sequence (P45370 1-355)": "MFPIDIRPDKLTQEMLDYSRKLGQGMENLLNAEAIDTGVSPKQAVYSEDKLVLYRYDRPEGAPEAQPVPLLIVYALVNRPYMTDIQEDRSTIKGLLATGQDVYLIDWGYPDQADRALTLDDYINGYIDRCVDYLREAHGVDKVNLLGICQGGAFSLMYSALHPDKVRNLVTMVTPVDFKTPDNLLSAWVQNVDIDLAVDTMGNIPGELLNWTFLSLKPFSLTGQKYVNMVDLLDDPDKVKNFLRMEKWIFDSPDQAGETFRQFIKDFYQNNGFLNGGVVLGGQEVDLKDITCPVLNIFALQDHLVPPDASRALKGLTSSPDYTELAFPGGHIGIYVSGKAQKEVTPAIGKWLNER", "T2 sequence (P45372 1-357 partner)": "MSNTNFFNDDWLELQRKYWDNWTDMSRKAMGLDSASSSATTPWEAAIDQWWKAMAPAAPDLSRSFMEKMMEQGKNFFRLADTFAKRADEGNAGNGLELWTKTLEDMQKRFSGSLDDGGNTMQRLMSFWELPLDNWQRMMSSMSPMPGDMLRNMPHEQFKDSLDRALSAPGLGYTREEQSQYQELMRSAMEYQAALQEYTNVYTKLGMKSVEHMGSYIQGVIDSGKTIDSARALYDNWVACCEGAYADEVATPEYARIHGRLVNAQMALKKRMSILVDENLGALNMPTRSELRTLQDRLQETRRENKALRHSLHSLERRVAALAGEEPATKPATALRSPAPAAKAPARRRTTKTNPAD", "assay": "continuous DTNB assay of CoA release, SigmaPlot fit", "procedure,_shortened": "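Purified wild-type PhaECAv at 5.80 nM, assayed at 30 °C in 100 mM KPi (pH 7.80) with 0.30 mM DTNB, 2 mg/mL BSA, HBCoA 0.025 to 1.60 mM, and test compound at varied concentrations. CoA release followed as A412 (ε 13.7 mM−1cm−1). Rates were taken from the initial fast-phase slope, in duplicate, and fitted to Michaelis-Menten inhibition models; Lineweaver-Burk plots assigned the mode.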"}, "SaPanK [2]": {"target": "T1, SaPanK", "assay": "RP-HPLC of stepwise conversion to […]a", "conditions": "ATP, MgCl2; 100 mM Tris-HCl pH 7.60, 25 °C (large-scale mixture)"}}}
{"smiles": "CCCC(=O)O[C@H](C)CC(=O)O[C@H](C)CC(=O)O[C@H](C)CC(=O)CCCNC(=O)CCNC(=O)[C@H](O)C(C)(C)CO", "note": "[17b, (R)-((R)-7-(3-((R)-2,4-dihydroxy-3,3-dimethylbutanamido)propanamido)-4-oxoheptan-2-yl) 3-((R)-3-(butyryloxy)butanoyloxy)butanoate]", "values": [{"measurement": "RP-HPLC of stepwise conversion to 24b", "setting": "SaPanK [1]", "result": "with sequential additions of SaPanK, EcCoaD, and EcCoaE, the resulting products were eluted faster"}]}
{"smiles": "CCCC(=O)O[C@H](C)CC(=O)O[C@H](C)CC(=O)O[C@H](C)CC(=O)CCCNC(=O)CCNC(=O)[C@H](O)C(C)(C)COP(=O)(O)OP(=O)(O)OC[C@H]1O[C@@H](n2cnc3c(N)ncnc32)[C@H](O)[C@@H]1OP(=O)(O)O", "note": "[26b, sTet-CH2-CoA]", "values": [{"measurement": "Ki", "setting": "PhaECAv", "result": "500 ± 30", "unit": "µM"}]}
{"smiles": "CCCC(=O)O[C@H](C)CC(=O)O[C@H](C)CC(=O)CCCNC(=O)CCNC(=O)[C@H](O)C(C)(C)CO", "note": "[17a, (R)-((R)-7-(3-((R)-2,4-dihydroxy-3,3-dimethylbutanamido)propanamido)-4-oxoheptan-2-yl) 3-(butyryloxy)butanoate]", "values": [{"measurement": "RP-HPLC of stepwise conversion to 24a", "setting": "SaPanK [2]", "result": "with sequential additions of SaPanK, EcCoaD, and EcCoaE, the resulting products were eluted faster"}]}
{"smiles": "CCCC(=O)O[C@H](C)CC(=O)O[C@H](C)CC=O", "note": "[compound 29, sT-aldehyde]", "values": [{"measurement": "Ki", "setting": "PhaECAv", "result": "3130 ± 470", "unit": "µM"}]}
{"smiles": "CCCC(=O)O[C@H](C)CC(=O)O[C@H](C)CC(=O)CCCNC(=O)CCNC(=O)[C@H](O)C(C)(C)COP(=O)(O)OP(=O)(O)OC[C@H]1O[C@@H](n2cnc3c(N)ncnc32)[C@H](O)[C@@H]1OP(=O)(O)O", "note": "[26a, sT-CH2-CoA]", "values": [{"measurement": "Ki", "setting": "PhaECAv", "result": "600 ± 30", "unit": "µM"}]}
